Rows were chosen to be rich in hits. Some 3.7% of all compounds tested hit in one or more screens of this group.
Myeloid diff MLP = induction of myeloid progenitor differentiation, primary screen, cell-based, flow cytometry, MLPCN library; calls only at 10 µM; ER-HoxA9 myeloid progenitors, lysozyme-GFP differentiation; actives 1% (n = 360,000);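 active means normalized GFP-positive differentiation at or above the plate's own cutoff, the solvent-only control mean plus 3 SD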;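 further: cells exposed to compound for four days before flow analysis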
Granule exo inh = LAMP-1 surface exposure blockers, TALL-104 cells – cell-based, flow cytometry, MLPCN library, primary screen | AID 651702, 2012 | inhibition, % at 10 µM | TALL-104 LAMP-1 surface exposure; cells stimulated with thapsigargin and PMA | actives 0.66% (n = 360,000);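 active means inhibition above about 55%, limit read from the data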
EBI2 block = EBI2 receptor antagonists, beta-arrestin recruitment, primary screen, cell-based, luminescence, 7a,25-OHC stimulation, uHTS; actives 0.81% (n = 360,000); 7a,25-OHC stimulated; inhibition, % at 5 µM; G-protein coupled receptor 183 (Homo sapiens), P32249; in the data active means inhibition above about 38%;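 further: enzyme fragment complementation signal reports receptor beta-arrestin coupling in cells; 0% = agonist plus DMSO wells and 100% = wells without agonist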
Target sequence (P32249 whole entry, looked up, the tested form may be a part): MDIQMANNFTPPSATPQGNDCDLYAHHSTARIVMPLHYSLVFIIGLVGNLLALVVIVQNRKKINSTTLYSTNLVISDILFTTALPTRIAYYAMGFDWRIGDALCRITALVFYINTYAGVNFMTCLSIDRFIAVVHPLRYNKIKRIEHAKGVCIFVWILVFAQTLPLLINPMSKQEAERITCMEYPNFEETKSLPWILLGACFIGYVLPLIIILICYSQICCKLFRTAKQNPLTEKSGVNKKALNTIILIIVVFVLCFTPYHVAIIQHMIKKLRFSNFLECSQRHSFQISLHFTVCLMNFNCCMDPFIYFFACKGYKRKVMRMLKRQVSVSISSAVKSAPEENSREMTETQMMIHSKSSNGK
MC4R antag cAMP = MC4R antagonists of cAMP signaling, primary screen, cell-based, TR-FRET, antagonist arm of biased-ligand search | Melanocortin receptor 4 (Homo sapiens), P32245 | MC4R-expressing cells, MTII-stimulated cAMP, LANCE TR-FRET | inhibition, % at 6.5 µM | actives 0.48% (n = 360,000) | AID 540295, 2011;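 active means inhibition above its plate's cutoff, the mean of tested wells on that plate plus 3 SD, cut at about 29% in these data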;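 further: 0% = Melanotan II alone and 100% = Melanotan II plus saturating MCL0020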
Target sequence (P32245 whole entry, looked up): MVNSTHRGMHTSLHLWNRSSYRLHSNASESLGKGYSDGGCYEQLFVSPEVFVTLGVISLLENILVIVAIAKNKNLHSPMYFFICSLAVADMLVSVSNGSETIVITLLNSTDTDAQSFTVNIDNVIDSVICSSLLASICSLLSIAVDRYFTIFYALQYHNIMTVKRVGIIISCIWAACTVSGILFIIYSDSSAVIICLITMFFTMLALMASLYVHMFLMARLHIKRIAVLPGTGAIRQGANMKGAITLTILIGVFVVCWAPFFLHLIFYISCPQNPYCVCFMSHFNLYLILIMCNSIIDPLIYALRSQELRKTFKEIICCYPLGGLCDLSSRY
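Assay system: U2OS-MC4R stable cell line; Also added: Melanotan II; Technique: Eu-cAMP/anti-cAMP TR-FRET, emission 671 nm; Times: 30-min compound, 1-h challenge, 1-h detection, room temperature.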
MC4R barr agon = MC4R agonists recruiting beta-arrestin, primary screen, cell-based, luminescence, agonist arm of biased-ligand search; Melanocortin receptor 4 (Homo sapiens), P32245; U2OS MC4R beta-arrestin complementation; percent of melanotan II response, DMSO zero; activation, % at 8.9 µM; actives 0.98% (n = 360,000); AID 540308, 2011;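 active means activation above a per-plate cutoff, the mean activation of sample wells on that plate plus 3 SD, cut at about 8% in these data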
An asterisk follows results filed as active; i = inactive; / = no result shown; + = active, no number.

SMILES | Myeloid diff MLP | Granule exo inh | EBI2 block | MC4R antag cAMP | MC4R barr agon
O=C1c2ccccc2-c2onc3c(N4CCN(CCO)CC4)cc(N4CCN(C(=O)c5ccco5)CC4)c1c23 | + | 3.4 | 1.7 | -6.8 | -4.7
COc1ccc(-c2noc(CCC(=O)NC3CCCCCC3)n2)cc1OC | i | -3.4 | -5.7 | 8.5 | -0.7
Cc1ccc(S(=O)(=O)CCC(=O)O)cc1C | + | 0.0 | 4.1 | -11.2 | 0.1
CC(=O)Nc1cccc(C(=O)N2CCC(n3nccc3NC(=O)CC(C)C)CC2)c1 | i | 6.9 | -7.2 | -2.4 | 0.3
O=C(O)CC(Cc1ccccc1)c1ccc2c(c1)OCO2 (stereo not drawn) | i | -4.4 | -7.9 | 3.6 | -1.4
Cc1ccc(S(=O)(=O)CC(=O)c2ccc3c(c2)OCCO3)cc1 | i | 0.7 | -1.3 | 19.4 | -0.1
COc1ccc(NC(=O)c2cccc3c2C(=O)N(C2CCCCC2)C3)cc1 | i | 10.3 | -2.0 | 1.1 | -1.4
O=C(Nc1cc(S(=O)(=O)Nc2ccc(Cl)cc2)ccc1N1CCCCC1)c1ccc(F)cc1 | i | 17.5 | 29.4 | 12.2 | -1.2
CNC(=O)c1cc(C(=O)c2ccc(C(F)(F)F)cc2)c[nH]1 | + | -3.9 | -31.0 | 8.2 | 0.3
CC(C)c1nc(C(=O)N2CCc3c([nH]c4ccccc34)C2c2ccccn2)cs1 (stereo not drawn) | i | -0.3 | 8.1 | 3.5 | 9.0*
O=C(c1ccccc1)c1cccc2ccccc12 | i | -2.9 | 9.5 | 2.3 | 5.0
CN(N=Nc1cccc([N+](=O)[O-])c1)c1ccccc1 | i | 3.5 | -5.3 | -12.3 | -1.4
CC(NC(=O)CCc1ccccc1)c1ccc2c(c1)OCO2 (stereo not drawn) | i | -6.8 | -9.7 | 0.9 | 1.2
CCOc1ccccc1CNC(=O)C1CCCN(c2ncnc3c2nc2n3CCCCC2)C1 (stereo not drawn) | i | -5.5 | 7.8 | 18.2 | -2.8
COc1ccc(NC(=O)c2cc3ccc(O)cc3o/c2=N\O)cc1 | i | 65.8* | 16.7 | 2.0 | -2.1
Oc1cccnc1SCc1ccccc1 | i | 2.5 | 8.5 | 4.9 | -0.7
COc1ccc(OCCNc2cc(Cl)ccc2[N+](=O)[O-])cc1 | i | 0.6 | 17.2 | 13.0 | 10.4*
Cc1cccc(C(=O)N2CCN(c3ccc([N+](=O)[O-])c(N4CCOCC4)c3)CC2)c1 | i | -1.1 | 12.9 | 0.3 | 2.2
COc1ccc(CC(=O)NCC(=O)N/N=C/c2ccc(C)o2)cc1 | i | 0.7 | -6.7 | 1.3 | 0.1
O=C(CCN1C(=O)NC2(CCCC2)C1=O)Nc1ccc(-c2nc3ccccc3s2)cc1 | + | 4.3 | -9.9 | 13.7 | 2.1
N#Cc1nc(COc2ccc(F)cc2)oc1N1CCN(Cc2ccccc2)CC1 | i | 14.4 | 35.2 | 2.1 | -1.4
CCN(CC)c1ccc(/C=N/NC(=O)CNC(=O)c2ccc3c(c2)OCCO3)cc1 | i | 74.4* | 2.6 | 1.6 | -0.4
O=NN(Cc1cccnc1)C(=O)NC1CCCCC1 | i | -5.7 | -6.0 | / | /
N#Cc1cc(-c2ccccc2)nnc1Oc1ccccc1 | i | -0.3 | -4.5 | -1.2 | -0.4
Cc1cccc(N2CCN(CC(=O)Nc3ccc(S(=O)(=O)N4CCOCC4)cc3)CC2)c1C | + | 0.6 | -7.5 | 18.7 | 1.1
SMILES | Myeloid diff MLP | Granule exo inh | EBI2 block | MC4R antag cAMP | MC4R barr agon
COc1ccccc1C(=O)NCCC(=O)N1CCN(c2ccccc2O)CC1 | i | 9.6 | 3.4 | -0.8 | -1.0
O=C(CSc1ncnc2nc[nH]c12)N1CCN(c2ccccc2)CC1 | + | -3.5 | -11.9 | -6.6 | -1.4
NNc1nc2c(-c3ccc(Cl)cc3)nnn2c2ccccc12 | + | 2.1 | -12.6 | 2.0 | 0.3
CCOC(=O)c1c(C)[nH]c(C(=O)/C(C#N)=C/c2ccc(OC)c(OC)c2)c1C | + | 0.4 | 11.8 | 3.6 | -0.4
Cc1ccccc1C(=O)NNC(=O)c1cccc(Br)c1 | i | 3.9 | 10.3 | 5.0 | 0.3
C=C1C(=O)C=C2CN(C(=O)c3ccccc3)[C@@](Cc3ccc(F)cc3)(C(=O)OC)[C@@H]12 | + | 1.0 | 75.7* | 25.0 | -1.6
CCOC(=O)C(=Cc1ccc(OCc2ccc([N+](=O)[O-])cc2)c(OC)c1)C(=O)OCC | i | -2.3 | 54.0* | 26.6 | 0.1
CCOc1ncccc1C(=O)OCc1c(F)cccc1Cl | i | 1.6 | 9.1 | -2.3 | 4.9
O=C(N/N=C/c1ccccc1[N+](=O)[O-])c1ccc2c(c1)OCCO2 | i | -3.5 | 7.3 | -4.6 | -0.7
O=C(COC(=O)Cc1cccs1)Nc1ccc(OC(F)(F)F)cc1 | i | -0.5 | -0.5 | -5.6 | 0.6
O=C(CN1CCC(Cc2ccccc2)CC1)NC(=O)NCc1ccccc1 | i | -0.5 | -14.8 | 8.6 | 9.6*
C=C1N(c2cccc(Cl)c2)C(=O)OC1(C)C | i | -1.2 | -9.9 | 6.2 | -0.8
CCNc1ccc(Br)cc(C(=O)/C=C/c2c(Cl)cccc2Cl)c1=O | + | 77.5* | 8.5 | 7.0 | -1.7
Cc1nc(NC(=O)COC(=O)C2CC3CCCC(C2)C3=O)c(Cl)cc1Cl (stereo not drawn) | i | 12.8 | 2.9 | 3.0 | -1.7
COc1cccc(Nc2ncnc3sccc23)c1 | + | -20.1 | 0.3 | -1.1 | 2.2
COc1ccc(-n2c(C)c([N+](=O)[O-])c3ccc(O)c(CN4CCCCC4)c32)cc1 | i | 63.3* | 19.6 | -1.5 | -1.7
Cc1cc(C)c2cccc(NC(=S)NC(=O)c3ccccc3)c2n1 | i | 7.4 | 15.0 | 5.3 | 7.1
Cc1ccc(/C=C2/C(=O)N=C(N)N2C)s1 | + | 1.6 | -2.9 | -20.3 | -1.6
CCc1ccc(-c2cc(C(F)(F)F)n3nc(C(=O)Nc4c(C)nn(Cc5ccccc5C)c4C)cc3n2)s1 | + | 2.6 | 18.1 | -6.8 | 4.3
C/C(=N\Nc1ccccc1Cl)c1ccc(-n2ccnc2)cc1 | + | -2.4 | 3.8 | 4.8 | -1.1
O=C(NCc1cccnc1)C1CCC(CNS(=O)(=O)c2cccc3nsnc23)CC1 (stereo not drawn) | i | -5.6 | -11.5 | 12.4 | -1.0
CC1(C)CC(=O)C(=Cc2cn(-c3ccccc3)nc2-c2ccccc2)C(=O)C1 | i | 55.9* | 38.3 | 8.1 | -0.8
O=C(NCCC1=CCCCC1)C(c1ccccc1)c1ccccc1 | i | -2.3 | 14.4 | 2.1 | 8.5*

High-throughput results from PubChem.
